Series [1] relates to Canis familiaris. The series can be described thus: Compound administered intravenously was evaluated for salidiuretic activity measured as sodium ion excretion in Dog; Value ranges from 800-899. It is filed as ADME, organism-based, Canis lupus familiaris, Urine. The note with it: in vivo, iv. Put shortly: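 Conditioned female mongrel dogs, postabsorptive, water-loaded (500 mL po) 1 h before sodium pentobarbital anesthesia (30 mg/kg iv). Bladder catheter; creatinine 4 g sc; phosphate–mannitol buffer pH 7.4 infused (3.0 mL/min) throughout. […] Urine Na+ measured; response scored 0–6.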

The test system of series [2] is Canis familiaris. The series can be described thus: Salidiuretic activity in dog following i.v. dosing at 5 mg/kg. On the set-up: unit not given beside the values. The note with it: route intravenous. The class given is functional, Canis lupus familiaris, Urine. Put shortly:
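Conditioned female mongrel dogs, postabsorptive, got a 500 mL oral water load 1 h before pentobarbital anesthesia (30 mg/kg iv). After replicate 15-min control collections, compound was given as an iv stat injection.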

The subject of series [3] is Rattus norvegicus. Kind of series: Oral diuretic activity was evaluated by measuring Cl- excretion in Rat at 9 mg/kg […] (0-5 hr). The note with it: in vivo. The class given is ADME, organism-based, Urine. On the set-up: dose 9 mg/kg. Put shortly: (§1)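 Female Charles-River rats (150–170 g) were kept overnight on a sugar diet with water ad libitum. Test substance was dissolved in DMF and diluted with water containing Tween 80 to a final 4% DMF vehicle, then given po in 5.0 mL. Rats were housed three per metabolism cage, and 0–5 h urine was assayed for Na⁺, K⁺ and Cl⁻ alongside concurrent placebo groups. Values are mequiv × 100 per cage, geometric means of three cages per dose.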

Series [4] has as its system Rattus norvegicus. Kind of series: Oral diuretic activity was evaluated by measuring K+ excretion in Rat at 81 mg/kg after […] (0-5 hr). It is filed as ADME, organism-based, Urine. On the set-up: dose 81 mg/kg. The gist of the method: as §1
The nature of series [5]: Compound administered orally at a dose of 5 mg/kg was evaluated for salidiuretic activity measured as sodium ion excretion in Rat. The note with it: Urine. On the set-up: dose 5 mg/kg. It is filed as organism-based. The gist of the method:
(§2)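 Female Charles-River rats (150–170 g), overnight on sugar diet with water ad libitum. Compound dissolved in DMF, diluted with water containing Tween 80 (final 4% DMF), given po in 5.0 mL; concurrent vehicle placebo. Three rats per metabolism cage; 0–5 h urine analysed for Na+, K+, Cl-. Values: mequiv × 100 per cage, geometric means of three cages per dose; scored 0–6 by Na+.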

The subject of series [6] is Canis familiaris. The series can be described thus: Oral diuretic activity was evaluated by measuring K+ excretion in dog at 10 mg/kg after ip administration (0-6 hr). The class given is ADME, organism-based, Canis lupus familiaris, Urine. On the set-up: dose 10 mg/kg, route intraperitoneal. The note with it: in vivo. Put shortly:
(§3)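 Spontaneous urine was pooled with bladder urine collected by catheterization at 6 h. Volume was measured and Na+, K+ and Cl− were determined by standard methods. Values are geometric means.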

The subject of series [7] is Rattus norvegicus. Kind of series: Maximum fall in mean arterial blood pressure was measured in SH rats when compound was administered at 3.75 mg/kg perorally. It is filed as functional. The note with it: route oral.
Series [8] concerns Rattus norvegicus. Kind of series: Maximum fall in mean arterial blood pressure was measured in SH rats when compound was administered at 30 mg/kg perorally. The note with it: route oral. The class given is functional.
The subject of series [9] is Canis familiaris. The series can be described thus: Oral diuretic activity was evaluated by measuring Na+ excretion in dog at 1 mg/kg after ip administration (0-6 hr). It is filed as ADME, organism-based, Canis lupus familiaris, Urine. The note with it: in vivo. Also on record: dose 1 mg/kg, route intraperitoneal. Put shortly:
as §3

For series [10], the system named is Canis familiaris. The series can be described thus: Oral diuretic activity was evaluated by measuring K+ excretion in dog at 5 mg/kg after ip administration (0-6 hr). It is filed as ADME, organism-based, Canis lupus familiaris, Urine. On the set-up: dose 5 mg/kg, route intraperitoneal. The note with it: in vivo. The gist of the method: as §3
Series [11] has as its system Rattus norvegicus. Kind of series: Compound administered orally at a dose of 81 mg/kg was evaluated for salidiuretic activity measured as sodium ion excretion in Rat. It is filed as ADME, organism-based, Urine. On the set-up: dose 81 mg/kg, route oral. The note with it: in vivo, po. The gist of the method: as §2
Series [12] concerns Rattus norvegicus. The series can be described thus: Oral diuretic activity was evaluated by measuring Na+ excretion in Rat at 9 mg/kg after […] (0-5 hr). The class given is ADME, organism-based, Urine. On the set-up: dose 9 mg/kg. The note with it: in vivo, ip. The gist of the method:
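Female Charles-River rats (150–170 g) were kept overnight on a sugar diet with water ad libitum. Compound was dissolved in DMF, then diluted with water containing Tween 80 (3 drops/100 mL) to a final 4% DMF, and given po in 5.0 mL. Rats were housed three per metabolism cage. Urine from 0–5 h was analysed for Na+, K+ and Cl−, with concurrent placebo controls. Values are mequiv × 100 per cage, geometric mean of three cages per dose.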

The subject of series [13] is Rattus norvegicus. The series can be described thus: Maximum fall in mean arterial blood pressure was measured in SH rats when compound was administered at 7.5 mg/kg perorally. The note with it: route oral. It is filed as functional.
Series [14] concerns Rattus norvegicus. The series can be described thus: Oral diuretic activity was evaluated by measuring K+ excretion in Rat at 27 mg/kg […] (0-5 hr). It is filed as ADME, organism-based, Urine. On the set-up: dose 27 mg/kg. Put shortly:
as §1

Series [15] has as its system Rattus norvegicus. The series can be described thus: Oral diuretic activity was evaluated by measuring Cl- excretion in Rat at 81 mg/kg after po administration (0-5 hr). The note with it: in vivo.
Series [16] can be described thus: Evaluated for salidiuretic activity measured as sodium ion excretion in Rat, administered orally at a dose of 16.5 mg/kg. The class given is organism-based. On the set-up: dose 16.5 mg/kg. The note with it: Urine. The gist of the method: as §2
Series [17] concerns Rattus norvegicus. The series can be described thus: Evaluated for salidiuretic activity measured as sodium ion excretion in Rat, administered orally at a dose of 50 mg/kg. The class given is functional, Urine. On the set-up: unit not given beside the values. The note with it: route oral. The gist of the method: as §2
The test system of series [18] is Rattus norvegicus. The series can be described thus: Oral diuretic activity was evaluated by measuring Cl- excretion in Rat at 27 mg/kg […] (0-5 hr). The class given is ADME, organism-based, Urine. Also on record: dose 27 mg/kg. The note with it: in vivo.
Series [19] concerns Canis familiaris. Kind of series: Oral diuretic activity was evaluated by measuring Na+ excretion in dog at 10 mg/kg after ip administration (0-6 hr). It is filed as ADME, organism-based, Canis lupus familiaris, Urine. The note with it: in vivo. On the set-up: dose 10 mg/kg, route intraperitoneal. The gist of the method: as §3
In series [20] the test system is Rattus norvegicus. The series can be described thus: Oral diuretic activity was evaluated by measuring Na+ excretion in Rat at 81 mg/kg […] (0-5 hr). The class given is ADME, organism-based, Urine. Also on record: dose 81 mg/kg. The note with it: in vivo.
The test system of series [21] is Canis familiaris. Kind of series: Oral diuretic activity was evaluated by measuring Cl- excretion in dog at 5 mg/kg after […] (0-6 hr). The class given is ADME, organism-based, Canis lupus familiaris, Urine. On the set-up: dose 5 mg/kg, route intraperitoneal. The note with it: in vivo.
Series [22] has as its system Canis familiaris. Kind of series: Oral diuretic activity was evaluated by measuring Cl- excretion in dog at 10 mg/kg after […] (0-6 hr). The class given is ADME, organism-based, Canis lupus familiaris, Urine. On the set-up: dose 10 mg/kg, route intraperitoneal. The note with it: in vivo.
Series [23] has as its system Canis familiaris. The series can be described thus: Oral diuretic activity was evaluated by measuring Na+ excretion in dog at 5 mg/kg after ip administration (0-6 hr). The class given is ADME, organism-based, Canis lupus familiaris, Urine. The note with it: in vivo. Also on record: dose 5 mg/kg, route intraperitoneal. The gist of the method:
as §3

Series [24] concerns Rattus norvegicus. Kind of series: Oral diuretic activity was evaluated by measuring K+ excretion in Rat at 9 mg/kg […] (0-5 hr). Also on record: dose 9 mg/kg. The class given is ADME, organism-based, Urine. The gist of the method:
as §1

Series [25] has as its system Canis familiaris. The series can be described thus: Oral diuretic activity was evaluated by measuring K+ excretion in dog at 1 mg/kg after ip administration (0-6 hr). It is filed as ADME, organism-based, Canis lupus familiaris, Urine. The note with it: in vivo. Also on record: dose 1 mg/kg, route intraperitoneal. Put shortly:
as §3

Take `CC(C)(C)c1cc(CN)c(O)c(C(=O)O)c1.Cl`: the Diuretic activity in the series with Canis familiaris [1] is on record as 800.

As to `NS(=O)(=O)c1cc(C(=O)O)c(NCc2ccco2)cc1Cl` [FUROSEMIDE], the Diuretic activity was determined as 250 in the series on Canis familiaris [2]; 0.22 in the series with Rattus norvegicus [3]; 0.77 in the series on Rattus norvegicus [4]; 0.5 in series [5]; 8.4 in the series on Canis familiaris [6]; 11.4 in the series with Canis familiaris [9]. Besides, the Diuretic activity with Canis familiaris [10] was determined as 7.3; in the series on Rattus norvegicus [11], 2.9; with Rattus norvegicus [12], 0.07; with Rattus norvegicus [14] it was 0.55; in the series on Rattus norvegicus [15], 3.7; in [16] it was 1.4. For the same compound, the Diuretic activity with Rattus norvegicus [17] was 2.4; with Rattus norvegicus [18] it was 2.13; in the series on Canis familiaris [19] it was 35; in the series with Rattus norvegicus [20] it was 2.44; with Canis familiaris [21], 37; with Canis familiaris [22], 43.8. Moreover, the Diuretic activity in the series with Canis familiaris [23] turned out to be 28.2; with Rattus norvegicus [24] it was 0.14; with Canis familiaris [25], 4.1. Further, the values for the MAP in the series on Rattus norvegicus [7], in the series on Rattus norvegicus [8] and with Rattus norvegicus [13] were 12 mmHg, 12 mmHg and 10 mmHg, respectively.

For the origin of these results see ChEMBL document CHEMBL1121573, “2-(Aminomethyl)phenols, a new class of saluretic agents. 1. Effects of nuclear substitution” (J Med Chem, 1980).
